Compounds with a hit are over-represented: about 2% of the library has one in this group of screens.
CSN inh – CSN deneddylation inhibition. Purified CSN, SCF-Nedd8-OG deneddylation, fluorescence polarization. inhibition, % at 12.5 µM. 0.38% of 360,000 active;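 active = pattern-corrected inhibition above about 35%, with an unprinted fluorescence ratio check between 0.5 and 1.5, limit read from the data, passing the limit was not always enough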;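 note: 0% = enzyme with substrate and 100% = substrate without enzyme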
Target sequence (Q92905 whole entry, looked up, one chain of several): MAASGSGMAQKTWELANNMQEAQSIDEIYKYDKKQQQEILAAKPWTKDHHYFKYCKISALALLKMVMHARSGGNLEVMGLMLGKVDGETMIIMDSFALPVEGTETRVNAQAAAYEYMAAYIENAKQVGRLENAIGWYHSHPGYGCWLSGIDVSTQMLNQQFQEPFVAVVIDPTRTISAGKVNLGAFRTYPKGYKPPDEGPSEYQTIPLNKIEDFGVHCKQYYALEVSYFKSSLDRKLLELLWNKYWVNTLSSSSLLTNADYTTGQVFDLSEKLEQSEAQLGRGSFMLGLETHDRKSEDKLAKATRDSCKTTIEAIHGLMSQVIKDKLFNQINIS
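Test system: Human Csn5 produced in HEK293T cells | Compound: 12.5 µM single point | Times: 90 min, room temperature | Signal: Fluorescence polarization readout | Read-out basis: % inhibition of substrate cleavage by Csn5 | Controls: no-enzyme wells high, enzyme-with-substrate wells low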
STEP inh – inhibitors of human striatal-enriched phosphatase STEP; AID 588621; inhibition, % at 20 µM; recombinant STEP, OMFP fluorogenic substrate, fluorescence; 0.25% of 360,000 active;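 active = inhibition at 20 µM, scaled per plate between control wells, above about 37%, limit read from the data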;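 note: 0% = DMSO with enzyme and substrate and 100% = substrate only without enzyme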
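Measure: Control-normalized % inhibition with plate pattern correction | Test system: STEP phosphatase, cell-free reaction | Medium: pH 6.0 Bis-Tris with DTT and Tween 20 | Technique: Fluorescence, 480/540 nm | Times: Reaction 20 min, ambient temperature | Doses: Single compound dose of 20 µM, 1% DMSO final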
DNMT1 inh – blocks human DNA methyltransferase DNMT1; P26358; DNMT1 molecular beacon, Hinp1I cleavage, fluorescence; inhibition (reported as % activation of signal), % at 10 µM; 0.83% of 360,000 active; AID 588458; in the data active = inhibition above about 50%
Scp-1 inhibitor – Scp-1 (human) phosphatase inhibition. Q9GZU7. Recombinant Scp1, phosphopeptide, malachite green phosphate absorbance. inhibition, % at 20 µM. 0.88% of 340,000 active;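 active = inhibition above about 50% at 20 µM, limit read from the data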;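 note: plate controls were DMSO wells with enzyme for no effect and wells lacking enzyme for full effect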
Target sequence (Q9GZU7 76-261 limits assumed): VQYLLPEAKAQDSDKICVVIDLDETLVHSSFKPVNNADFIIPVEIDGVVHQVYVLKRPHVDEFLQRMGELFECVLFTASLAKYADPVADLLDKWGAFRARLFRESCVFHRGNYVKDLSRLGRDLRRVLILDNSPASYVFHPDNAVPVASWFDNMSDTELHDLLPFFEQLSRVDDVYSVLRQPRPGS
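Times: enzyme reaction 45 min at room temperature, colour 5 min, stabilisation 30 min. Material: SCP-1 catalytic fragment, aa 76-261. Medium: Acidic Tris acetate buffer with magnesium and detergent. Signal: colorimetric free-phosphate detection, absorbance 630 nm. Read-out basis: % inhibition of SCP-1 phosphate liberation. Reagent: Phosphorylated 17-residue peptide substrate.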
SUMO1 PPI mod – SUMO1-SIM interaction modulation; P63165; SUMO1 binding to a labelled peptide, TR-FRET, 1 h; inhibition, % at 20 µM; 0.33% of 360,000 active; in the data active = inhibition above about 37%
Target sequence (P63165 whole entry, looked up): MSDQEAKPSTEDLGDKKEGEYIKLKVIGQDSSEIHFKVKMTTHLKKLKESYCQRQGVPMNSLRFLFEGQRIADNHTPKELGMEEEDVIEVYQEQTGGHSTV
LMPTP inh – LMPTP (human) inhibition | 0.22% of 360,000 active | P24666 | recombinant LMPTP-A, OMFP fluorogenic substrate, fluorescence intensity | inhibition, % at 20 µM | AID 651560;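 active = compounds that cut the enzyme signal by at least half of the control window in the single-dose screen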;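 note: plate controls were DMSO wells with enzyme plus substrate for no effect and substrate without enzyme for full effect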
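Assay system: LMPTP-A enzyme. Input: 0.625 nM LMPTP-A final. Probe or stimulus: 400 µM OMFP. Compound dosing: single 20 µM dose. Schedule: 50 min dark incubation at room temperature. Detection: fluorescence intensity of OMFP turnover product. Read-out: percent inhibition versus substrate-only and uninhibited controls. Benchmarks: no-enzyme low control, uninhibited high control.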
Numbers without * were called inactive; . = not tested or not shown.

SMILES	CSN inh	STEP inh	DNMT1 inh	Scp-1 inhibitor	SUMO1 PPI mod	LMPTP inh
CCOC(=O)C(C(=O)OCC)c1cc(Br)c2noc3c2c1C(=O)c1ccccc1-3	-81.8	-4.7	57.1*	27.1	36.0	23.7
O=c1c2c([N+](=O)[O-])cc([N+](=O)[O-])cc2sn1-c1ccc(Br)cc1	-6.2	-0.1	-15.4	93.9*	-17.8	-0.8
COc1ccc(-c2cc3ccccc3oc2=O)cc1NC(=O)c1ccc([N+](=O)[O-])o1	0.1	5.7	6.5	2.2	-7.1	10.6
O=C1CCC(=O)c2ccc3c4c(ccc1c24)CC3	-24.8	2.6	24.7	-1.0	-36.0	6.8
Cc1ccc(Cl)cc1N1CCN(C(=O)c2cc3c(=O)n(C)c4ccccc4c3n2C)CC1	-3.4	1.5	-5.6	-8.0	48.3*	7.3
COc1ccccc1-c1oc2ccccc2c1C#CC1(N)CCCCC1	-0.8	-3.2	8.6	4.1	-31.6	1.8
COc1cccc(CCC(=O)N2CCC(n3nccc3NC(=O)CC(C)C)CC2)c1	-0.6	-1.5	-3.6	-4.7	102.5*	0.6
CSc1nc2ccc(S(=O)(=O)N3CCOCC3)cc2s1	2.2	3.8	-3.7	9.8	-0.7	-0.9
CC(C(=O)N(C)C1CCS(=O)(=O)C1)N1C(=O)/C(=C/c2ccc(F)cc2)SC1=S (stereo not drawn)	5.5	7.9	0.1	-2.2	-35.5	0.4
COc1cc(CNCCc2ccccc2)ccc1OCC(=O)NC(C)(C)C	106.2*	10.8	3.5	-8.3	2.8	0.0
Cc1nc(N=Nc2ccc(O)cc2)n[nH]1	2.4	0.7	0.1	81.3*	-32.6	-1.3
Cc1cc2cc(C)c(NCCNC(=O)c3cccs3)nc2cc1C	-3.8	-1.2	13.5	6.9	49.9*	1.5
CC(C)CCCCCCCCCCCCC(=O)NCC(=O)NC1C(C)OC(Nc2ncnc3nc[nH]c23)C(O)C1O (stereo not drawn)	-1.0	1.4	93.8*	-7.6	11.6	-1.4
Cn1cnc2c1c(=O)n(Cc1cccc(Br)c1)c(=O)n2C	8.2	-1.7	-0.9	-6.6	4.8	-1.9
COc1ccccc1N1CCN(C(=O)C2CCN(C(=O)c3ccc(C(C)(C)C)cc3)CC2)CC1	-5.9	-1.8	-0.3	-9.5	-3.6	-1.1
O=C(NC1CC1)c1cccc2c1C(=O)c1ccc(N3CCC(N4CCCCC4)CC3)cc1S2(=O)=O	42.6*	-3.5	3.9	.	-35.8	2.8
CC(C(=O)Nc1ccc(C#N)cc1)N(C)CC(=O)N(C)c1c(N)n(Cc2ccccc2)c(=O)[nH]c1=O (stereo not drawn)	-2.0	-3.7	4.3	-9.5	46.5*	-0.5
CC1(C)Cc2c(c(N3CCOCC3)nc3sc4c(NCCN5CCOCC5)nnnc4c23)CS1	4.9	5.9	-5.3	-14.9	11.1	-0.3
CCCc1cc(=O)c2ccc(OC/C(C)=N/O)cc2o1	0.0	-3.2	0.7	-11.4	3.2	-1.5
CSc1nnc(NC(=O)c2ccc(S(=O)(=O)N(C)C)cc2)s1	-2.7	0.9	4.0	-2.7	0.4	0.2
CCCCNc1ccc2c3c(cccc13)C(=O)N(CCCC)C2=O	-76.2	-305.0	60.6*	-17.7	-74.4	-4.3
CCOc1cc(/C=C2\N=C3CCCCCN3C2=O)ccc1O	58.4*	1.6	0.5	0.2	-46.1	0.8
COc1ccccc1CNC(=O)Cc1ccc(Br)cc1	-8.3	-0.5	5.8	1.6	3.5	-1.7
Cc1[nH]c2ccccc2c1/C=N/Nc1ccc([N+](=O)[O-])cc1S(=O)(=O)Nc1ccc(Cl)cc1	43.8*	-9.6	-7.0	-14.2	-15.8	10.2
CN=c1scc(-c2ccccc2F)n1/N=C/c1ccc(O)c(O)c1O	-0.2	7.5	-10.1	21.8	-13.9	56.6*
SMILES	CSN inh	STEP inh	DNMT1 inh	Scp-1 inhibitor	SUMO1 PPI mod	LMPTP inh
Cc1csc(NC(=O)CCn2c(=O)oc3ccccc32)n1	-3.0	0.9	2.9	-12.1	-2.1	-0.9
Cc1nn(C)c(C)c1N1C(=O)c2cccc3c(N)ccc(c23)C1=O	-71.6	-150.2	93.4*	-11.1	-47.0	-11.2
CCOC(=O)N1CCC(NC(=O)C(NS(=O)(=O)c2cccc3nsnc23)c2ccccc2)CC1 (stereo not drawn)	-0.8	1.2	0.6	-6.1	46.0*	-0.6
CCOC(=O)COc1c(Cl)cc(/C=C2\N=C(C)OC2=O)cc1OC	1.9	2.5	-1.7	-3.3	0.3	0.3
COc1ccc(C2NC(=S)NC(C)=C2C(=O)Nc2ccccn2)cc1 (stereo not drawn)	-1.4	-1.5	2.1	-5.7	56.9*	-2.1
CCCCCCNC(=O)C(C#N)c1nc2ccccc2nc1N1CCCC1 (stereo not drawn)	40.3*	-9.5	5.1	-2.2	-2.6	1.0
O=C(O)c1cccc2c1-c1ccc(Cl)cc1C2=O	-1.4	-1.9	0.1	-0.3	-28.0	-2.7
COc1ccccc1NS(=O)(=O)c1cc([N+](=O)[O-])ccc1N/N=C/c1sc(N2CCOCC2)nc1-c1ccccc1	53.5*	-8.6	-4.1	5.5	-34.5	7.8
Cc1ccc(C(=O)NN2C(=O)/C(=C/c3cccn3C)SC2=S)cc1	21.5	-2.0	2.0	-11.6	-8.5	7.7
Nc1ncc2c(n1)CC(c1ccco1)CC2=O (stereo not drawn)	3.1	-0.6	1.9	0.2	6.7	60.2*
COc1ccc(-c2cc(C(=O)Nc3cccnc3Cl)no2)cc1OC	2.2	0.4	-0.1	6.2	0.5	2.2
O=C(COC(=O)c1ccccc1)Nc1ncc([N+](=O)[O-])s1	56.1	10.6	92.8*	82.7*	58.0*	65.2*
COC(=O)[C@]12CCCCC=C1N(Cc1ccccc1)C(=O)[C@H](CC(=O)NCCCN1CCCC1=O)C2	-1.4	.	.	.	0.3	-2.1
CC(C)n1nnc(-c2ccc(OCc3ccccc3F)cc2)n1	-1.0	1.0	-3.4	58.3*	1.6	2.4
COc1ccc(C=NNC(=O)c2ccccc2OCc2ccc(F)cc2)c(OC)c1	-4.3	1.1	-6.0	-2.7	-4.5	11.8
CCOC(=O)c1ccccc1NC(=O)CN1CCC(n2nnc3cc(C(F)(F)F)ccc32)CC1	4.3	1.8	4.7	1.3	60.8*	2.1
CC(C)c1ccc(/C=c2\sc3n(c2=O)C(N)=C(C#N)C(c2ccc(C(C)C)cc2)C=3C(N)=O)cc1 (stereo not drawn)	-1.1	8.6	29.9	1.3	-2.3	2.0
O=C(CSc1nnc(CNC(=O)c2ccccc2F)o1)NC1CCCCC1	-1.9	-1.9	3.7	-2.2	37.5*	-0.3
CCCCCC(=O)Nc1cc(S(=O)(=O)O)cc2cc(S(=O)(=O)O)cc(O)c12	41.1	98.9*	-19.0	101.9*	118.5*	95.7*

Assay outcomes from PubChem BioAssay.
